For 11 molecules, Activity results are on record in ChEMBL document CHEMBL4732017, “Discovery, affinity maturation and multimerization of small molecule ligands against human tyrosinase and tyrosinase-related protein 1” (RSC Med Chem, 2021).

Experiment [1] addresses 5,6-dihydroxyindole-2-carboxylic acid oxidase (Homo sapiens) (UniProt P17643). Put plainly: Binding affinity to human tyrosinase related protein 1 expressed in mouse B16F10 cells at 10 uM by fluorophore based flow cytometry assay. The note with it: B16-F10.
Experiment [2] has the same target. The experiment is described as follows: Binding affinity to human tyrosinase related protein 1 up to 100 uM by ELISA. To be noted: dose microM <=100. A digest of the protocol:
(§1)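 Wells are coated overnight at 4 °C with 100 nM hTYR or hTYRP1 in PBS and blocked with 4% milk-PBS for 30–45 min. A serial dilution of fluorescein-ligand conjugate is added for 45 min in the dark. Detection uses 200 nM anti-fluorescein IgG, then protein A-HRP (1:1000), each for 45 min with washes between. Absorbance is read at 450 and 620 nm, and values are fitted.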
Background: In an ELISA, binding on a coated surface is turned into a signal by an enzyme label.

Experiment [3] addresses T1, Tyrosinase (Homo sapiens) (UniProt P14679).
T1 sequence (whole entry): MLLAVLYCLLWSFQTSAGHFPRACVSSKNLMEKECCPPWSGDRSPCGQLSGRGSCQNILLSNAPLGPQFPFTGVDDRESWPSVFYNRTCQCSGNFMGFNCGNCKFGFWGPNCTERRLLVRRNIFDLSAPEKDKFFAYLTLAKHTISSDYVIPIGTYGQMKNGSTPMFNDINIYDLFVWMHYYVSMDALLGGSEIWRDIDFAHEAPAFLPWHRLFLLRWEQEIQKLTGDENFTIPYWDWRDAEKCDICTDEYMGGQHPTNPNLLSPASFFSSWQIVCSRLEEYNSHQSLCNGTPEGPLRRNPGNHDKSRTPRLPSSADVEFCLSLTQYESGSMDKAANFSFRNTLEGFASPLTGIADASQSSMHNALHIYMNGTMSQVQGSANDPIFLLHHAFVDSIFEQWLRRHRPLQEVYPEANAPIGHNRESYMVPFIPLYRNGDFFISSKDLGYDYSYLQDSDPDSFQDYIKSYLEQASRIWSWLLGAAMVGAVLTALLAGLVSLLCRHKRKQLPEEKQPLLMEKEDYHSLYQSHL
Put plainly: Binding affinity to human tyrosinase expressed in mouse B16F10 cells at 10 uM by fluorophore based flow cytometry assay. The note with it: B16-F10. (In general: In flow cytometry, cells or beads pass a laser one at a time.)

The target in experiment [4] is T1, Tyrosinase (Homo sapiens). The experiment is described as follows: Binding affinity to human tyrosinase up to 100 uM by ELISA. The note with it: dose microM <=100. A digest of the protocol: as §1
Experiment [5] deals with T1, Tyrosinase (Homo sapiens). Put plainly: Binding affinity to human tyrosinase at 50 uM at pH 6.8 by enzymatic assay. A digest of the protocol: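 Human tyrosinase intramelanosomal domain (residues 19–456), 200 nM, with 1 mM L-DOPA and 4 mM MBTH in PBS pH 6.8 with 1% DMSO at 25 °C. Dopaquinone-MBTH absorbance at 490–510 nm is recorded over 10 min, in duplicate, and the OD–time slope is taken by linear regression. Single-point tests use a fixed 50 µM inhibitor. IC50 comes from fitting the slope against inhibitor concentration.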

Experiment [6] addresses 5,6-dihydroxyindole-2-carboxylic acid oxidase (Homo sapiens) (UniProt P17643). The experiment is described as follows: Binding affinity to human tyrosinase related protein 1 up to 10 uM by fluorescence polarization analysis. To be noted: dose microM <=10. In short, it runs like this:
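hTYRP1 intramelanosomal domain (residues 25–471) is serially diluted 1:1 and incubated with 50 nM fluorescein-conjugated ligand in PBS pH 7.4. Fluorescence anisotropy is read in triplicate and anisotropy values are fitted against protein concentration.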
(Polarisation of emitted light reports the rotation of a fluorescent probe.)

Structures are written as SMILES. Active and inactive are the calls of the source. The rule behind the calls is not given here.

5,6-dihydroxyindole-2-carboxylic acid oxidase (Homo sapiens), sequence (P17643 whole entry, the tested form may be a part): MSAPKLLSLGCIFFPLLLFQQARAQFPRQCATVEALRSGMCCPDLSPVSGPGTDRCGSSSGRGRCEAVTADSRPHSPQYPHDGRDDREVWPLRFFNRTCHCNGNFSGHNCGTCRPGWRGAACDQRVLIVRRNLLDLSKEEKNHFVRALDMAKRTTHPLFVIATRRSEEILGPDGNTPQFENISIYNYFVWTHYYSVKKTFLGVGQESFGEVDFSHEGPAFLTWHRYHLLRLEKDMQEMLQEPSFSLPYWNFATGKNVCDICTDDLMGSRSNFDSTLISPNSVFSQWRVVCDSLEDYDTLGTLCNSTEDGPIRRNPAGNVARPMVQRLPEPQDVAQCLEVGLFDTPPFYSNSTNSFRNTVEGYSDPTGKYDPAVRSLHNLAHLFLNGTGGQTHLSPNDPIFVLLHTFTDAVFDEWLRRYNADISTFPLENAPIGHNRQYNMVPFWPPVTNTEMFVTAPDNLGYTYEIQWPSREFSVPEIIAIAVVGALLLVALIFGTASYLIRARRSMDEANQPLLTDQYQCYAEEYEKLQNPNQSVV

Take `N=C(N)NCCC[C@@H](NC(=O)[C@@H](CC(=O)O)NC(=O)[C@H](CCCCNC(=O)[C@H](CCCCNC(=O)CCCCCNC(=O)CCCCn1cc(CCCC(=O)Nc2nc(-c3ccc(O)cc3O)cs2)nn1)NC(=O)CCCCCNC(=O)CCCCn1cc(CCCC(=O)Nc2nc(-c3ccc(O)cc3O)cs2)nn1)NC(=O)[C@H](CCCCNC(=O)CCCCCNC(=O)CCCCn1cc(CCCC(=O)Nc2nc(-c3ccc(O)cc3O)cs2)nn1)NC(=O)CCCCCNC(=O)CCCCn1cc(CCCC(=O)Nc2nc(-c3ccc(O)cc3O)cs2)nn1)C(=O)N[C@H](CC(=O)O)C(=O)NCCCCCC(=O)N[C@@H](CSC1CC(=O)N(c2ccc3c(c2)C(=O)OC32c3ccc(O)cc3Oc3cc(O)ccc32)C1=O)C(=O)O` (stereo not given in full): the result in experiment [1], in experiment [2], in experiment [3] and in experiment [4] was Active.

For the molecule `N=C(N)NCCC[C@@H](NC(=O)[C@@H](CC(=O)O)NC(=O)CCCCn1cc(CCCC(=O)Nc2nc(-c3ccc(O)cc3O)cs2)nn1)C(=O)N[C@H](CC(=O)O)C(=O)NCCCCCC(=O)NC(CSC1CC(=O)N(c2ccc3c(c2)C(=O)OC32c3ccc(O)cc3Oc3cc(O)ccc32)C1=O)C(=O)O` (single isomer, unassigned), the outcome in experiment [1], in experiment [2], in experiment [3] and in experiment [4] was Active.

For the molecule `CN(C)c1ccc(CC(=O)N[C@H](CCC(N)=O)C(=O)N2CCCN(c3ccc(F)cc3)CC2)cc1`, the outcome in experiment [5] was Active.

For `CN(C)c1ccc(CC(=O)N[C@H](CCC(N)=O)C(=O)NCc2cccc(N3CCOCC3)c2)cc1`, the outcome in experiment [5] was Active.

With `CN(C)c1ccc(CC(=O)N[C@@H](CCC(N)=O)C(=O)NCc2ccccc2N2CCCC2)cc1`, in experiment [5], the outcome was Active.

With `CN(C)c1ccc(CC(=O)N[C@@H](CCC(=O)NCCCCC(NC(=S)Nc2cccc3c2C(=O)OC32c3ccc(O)cc3Oc3cc(O)ccc32)C(=O)O)C(=O)NCc2ccccc2N2CCCC2)cc1` (stereo not given in full), the outcome in experiment [6] was Active.

Turning to `CN(C)c1ccc(CC(=O)N[C@@H](CCC(N)=O)C(=O)N2CCCN(c3ccc(F)cc3)CC2)cc1`, the outcome in experiment [5] was Active.

For `CN(C)c1ccc(CC(=O)N[C@@H](CCC(N)=O)C(=O)NCc2cccc(N3CCOCC3)c2)cc1`, the result in experiment [5] was Active.

On to `CN(C)c1ccc(CC(=O)N[C@H](CCC(N)=O)C(=O)NCc2ccccc2N2CCCC2)cc1`, for which the result in experiment [5] was Active.

On to `N=C(N)NCCC[C@@H](NC(=O)[C@@H](CC(=O)O)NC(=O)[C@H](CCCCNC(=O)CCCCCNC(=O)CCCCn1cc(CCCC(=O)Nc2nc(-c3ccc(O)cc3O)cs2)nn1)NC(=O)CCCCCNC(=O)CCCCn1cc(CCCC(=O)Nc2nc(-c3ccc(O)cc3O)cs2)nn1)C(=O)N[C@H](CC(=O)O)C(=O)NCCCCCC(=O)NC(CSC1CC(=O)N(c2ccc3c(c2)C(=O)OC32c3ccc(O)cc3Oc3cc(O)ccc32)C1=O)C(=O)O` (single isomer, unassigned), for which the result in experiment [1], in experiment [2], in experiment [3] and in experiment [4] was Active.

Regarding `CN(C)c1ccc(CC(=O)N[C@H](CCC(=O)NCCCCC(NC(=S)Nc2cccc3c2C(=O)OC32c3ccc(O)cc3Oc3cc(O)ccc32)C(=O)O)C(=O)NCc2ccccc2N2CCCC2)cc1` (stereo not given in full), the outcome in experiment [6] was Active.
